Sampled rows, rich in hits. Any-hit rate of the full collection: about 2.1%.
APJ antag – APJ receptor antagonism; actives 0.32% (n = 330,000); P35414; CHO-K1 APJ beta-arrestin complementation, luminescence; inhibition, % at 20 µM;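 active = inhibition above about 40% at 20 µM, limit read from the data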;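 note: cells challenged with 10 nM apelin-13 agonist together with compound; plate controls were apelin-13 plus DMSO wells for no effect and DMSO wells lacking apelin-13 for full effect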
CCR6 antag – CCR6 (human) receptor antagonism. actives 0.49% (n = 340,000). CHO-K1 CCR6 PathHunter beta-arrestin, luminescence, CCL20-stimulated. P51684. inhibition, % at 20 µM;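 active = compounds whose inhibition of the agonist-driven luminescence signal at 20 µM reaches about 50%, limit read from the data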;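 note: cells stimulated with CCL20 at 14 nM final; plate controls were DMSO with CCL20 for no effect and DMSO without agonist for full effect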
m5-HT2A agonist – activates the mouse 5-HT2A serotonin receptor; activation, % at 7.6 µM; AID 624169; P35363; CHO-K1 mHTR2A beta-arrestin complementation, luminescence; percent of 30 µM serotonin response; actives 0.66% (n = 360,000);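 active = activation above a run cutoff, the mean activation of all tested compounds plus 3 SD, cut at about 14% in these data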;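 note: 0% = plate median of compound wells and 100% = 30 µM serotonin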
CXCR6 inh – CXCR6 (human) receptor inhibition; O00574; CHO-K1 PathHunter CXCR6 beta-arrestin, luminescence; inhibition, % at 20 µM; actives 0.36% (n = 360,000); AID 602244; in the data active = inhibition above about 34%, passing the limit was not always enough;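 note: antagonist mode with CXCL16 agonist at 10 nM final; 0% = 10 nM CXCL16 with DMSO and 100% = unstimulated wells without agonist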
Target sequence (O00574 whole entry, looked up): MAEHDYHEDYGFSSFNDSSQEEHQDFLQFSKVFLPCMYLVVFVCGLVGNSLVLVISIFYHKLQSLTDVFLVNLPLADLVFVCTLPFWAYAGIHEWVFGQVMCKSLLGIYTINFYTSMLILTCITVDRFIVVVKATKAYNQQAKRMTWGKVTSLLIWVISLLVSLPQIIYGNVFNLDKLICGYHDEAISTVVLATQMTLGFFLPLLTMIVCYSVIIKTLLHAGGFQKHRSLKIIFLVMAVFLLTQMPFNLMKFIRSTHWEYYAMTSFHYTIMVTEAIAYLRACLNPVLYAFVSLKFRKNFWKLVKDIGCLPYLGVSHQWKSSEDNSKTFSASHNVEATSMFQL
EBI2 block – antagonists of human EBI2 receptor; P32249; EBI2 beta-arrestin recruitment, luminescence, 7a,25-OHC stimulated; inhibition, % at 5 µM; actives 0.81% (n = 360,000); in the data active = inhibition above about 38%;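 note: enzyme fragment complementation signal reports receptor beta-arrestin coupling in cells; 0% = agonist plus DMSO wells and 100% = wells without agonist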
APJ agonist – agonists of human APJ apelin receptor | AID 2520 | activation, % at 20 µM | actives 0.11% (n = 330,000) | P35414 | CHO-K1 APJ PathHunter beta-arrestin, luminescence; 0% DMSO wells, 100% apelin;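 active = activation more than six SD over the plate average, tested at 20 µM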;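 note: 0% = DMSO alone and 100% = apelin-13 at 10 nM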
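assay system = CHO-K1 APJ beta-arrestin complementation cell line | input = cell density 1000 per well | dosing = compound 20 µM once, DMSO 1% | timing = compound 90 min 25 °C, reagent 1 h | measured by = luminescence from split beta-galactosidase complementation, Galacton Star/Emerald II substrate | read-out basis = APJ agonist activity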
MOR ag counter – OPRM1 agonism in mouse HTR2A counterscreen; shares compounds with m5-HT2A agonist; U2OS OPRM1 beta-arrestin PathHunter, luminescence; DMSO 0%, DAMGO 9.3 µM 100%; activation, % at 9.3 µM; actives 5.3% (n = 2,300);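 active = mean activation above the mean of DMSO-only wells plus 3 SD, cut at about 0.5% in these data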
m5-HT2A ag conf – confirmation of mouse HTR2A serotonin receptor agonists; shares compounds with m5-HT2A agonist; CHO-K1 PathHunter beta-arrestin recruitment, luminescence; DMSO 0%, 30 µM serotonin 100%; activation, % at 7.6 µM; actives 19% (n = 2,300); AID 624381;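 active = mean activation across triplicates above the hit threshold derived in the original primary screen, cut at about 15% in these data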
* hit, by the source's call.

For Cc1cc(-c2onc(C)c2C(N)=O)no1 the results were APJ antag 3.0, CCR6 antag 0.4, m5-HT2A agonist 2.4, CXCR6 inh -4.4, EBI2 block -10.0 and APJ agonist -2.5.
For CCN(C(=O)COC(=O)/C=C/c1c(C)nn(-c2ccccc2)c1C)c1c(N)n(Cc2ccccc2)c(=O)[nH]c1=O the results were CCR6 antag 10.1, m5-HT2A agonist 18.4*, CXCR6 inh -4.1, EBI2 block 8.7, MOR ag counter -0.7 and m5-HT2A ag conf -3.5.
CN1CCCN(C(=O)CNC(=O)c2ccc(Cl)cc2Cl)CC1 was read as APJ antag 13.0, CCR6 antag 6.8, m5-HT2A agonist -0.3, CXCR6 inh 7.0, EBI2 block 2.2 and APJ agonist -4.1.
For Cc1cc(N/N=C/c2ccc(O)c(C)c2O)nc(-c2ccccc2O)n1 the results were CCR6 antag -45.2, m5-HT2A agonist 20.1*, CXCR6 inh -6.4, EBI2 block -11.3, MOR ag counter 0.5 and m5-HT2A ag conf 64.6*.
Screening CC(=O)OCC1=C(C(=O)O)N2C(=O)C(NC(=O)CCn3nc(C(F)(F)F)c(Br)c3C3CC3)C2SC1 (stereo not drawn) returned APJ antag -3.5, CCR6 antag 4.8, m5-HT2A agonist -3.9, CXCR6 inh -11.8, EBI2 block 11.4 and APJ agonist -2.2.
For CC(CSC(=O)c1ccccc1)C(=O)N1c2ccccc2CC1C(=O)O (stereo not drawn) the results were m5-HT2A agonist -0.3, CXCR6 inh 4.5 and EBI2 block 5.1.
`COc1ccc2c(c1O)C(=O)c1ccccc1C2=O` gave APJ antag -107.0 and APJ agonist 2.5.
`CS(=O)(=O)N(CC(=O)Nc1ccccc1C(=O)N1CCOCC1)c1cccc(F)c1` gave APJ antag 10.4, CCR6 antag 2.1, m5-HT2A agonist -0.3, CXCR6 inh -2.9, EBI2 block 8.2 and APJ agonist -2.6.
`Cc1cccc(CCNS(=O)(=O)c2cc3c(cc2C)NC(=O)CO3)c1` gave APJ antag 9.6, CCR6 antag 13.9, m5-HT2A agonist 20.9*, CXCR6 inh -10.0, EBI2 block -0.4, APJ agonist -1.7, MOR ag counter -0.5 and m5-HT2A ag conf -4.2.
`NC(=O)NNc1ncc(C(F)(F)F)cc1Cl` gave APJ antag 4.0, CCR6 antag 9.8, m5-HT2A agonist 0.9, CXCR6 inh -4.5, EBI2 block -10.1 and APJ agonist -3.7.
`Cc1cc(C=O)c(C)n1-c1ccc(N2CCOCC2)cc1` gave APJ antag -11.9, CCR6 antag 9.7, m5-HT2A agonist 15.6*, CXCR6 inh -6.5, EBI2 block -19.7, APJ agonist 0.2, MOR ag counter -0.9 and m5-HT2A ag conf -2.3.
For COc1ccc(NS(=O)(=O)c2cccc(C(=O)NNC(=O)CNC(=O)c3cccc(C)c3)c2)cc1 the results were APJ antag -4.1, CCR6 antag -1.5, m5-HT2A agonist 1.4, CXCR6 inh -4.0, EBI2 block -8.7 and APJ agonist 3.4.
`CCc1ccc(C(=O)C(C)OC(=O)Cn2cnc3c2c(=O)n(C)c(=O)n3C)cc1` (stereo not drawn) gave APJ antag -9.2, CCR6 antag 1.8, m5-HT2A agonist 17.0*, CXCR6 inh 5.6, EBI2 block 7.7, APJ agonist -2.9, MOR ag counter -0.6 and m5-HT2A ag conf -1.5.
For CCOc1ccccc1N(C(=O)c1snc(C(N)=O)c1N)C(C(=O)NC1CCCC1)c1ccco1 (stereo not drawn) the results were APJ antag 13.4, CCR6 antag 8.8, m5-HT2A agonist -6.2, CXCR6 inh 7.0, EBI2 block 6.8 and APJ agonist -0.8.
O=C(O)C1CC=CCC1C(=O)NCCc1cccc(Cl)c1 (stereo not drawn) was read as APJ antag 7.9, CCR6 antag 4.8, m5-HT2A agonist 24.4*, CXCR6 inh 2.0, EBI2 block -0.1, APJ agonist -1.6, MOR ag counter -0.5 and m5-HT2A ag conf -1.0.
COc1ccc(NC(=O)CSc2nc3ccccc3c(=O)n2CCCN2CCCCC2)c(OC)c1 was read as APJ antag 8.5, CCR6 antag 25.0, m5-HT2A agonist 41.8*, CXCR6 inh 7.1, EBI2 block 5.7, APJ agonist 0.3, MOR ag counter -0.3 and m5-HT2A ag conf 17.8*.
For COCCN(Cc1ccccc1)C(=O)c1ccc(C(=O)c2ccccc2)cc1 the results were APJ antag 4.4, CCR6 antag 9.1, m5-HT2A agonist 22.3*, CXCR6 inh 1.0, EBI2 block 12.3, APJ agonist -1.9, MOR ag counter -0.2 and m5-HT2A ag conf -2.0.
Screening C=C(C)c1cccc(C(C)(C)NC(=O)Nn2cnnc2)c1 returned APJ antag 11.3, CCR6 antag 2.9, m5-HT2A agonist 16.1*, CXCR6 inh 0.3, EBI2 block 9.3, APJ agonist -1.0, MOR ag counter -0.6 and m5-HT2A ag conf 15.8*.
For Cc1cc(C(C)(C)C)c(O)c(C)c1CC1=NCCN1 the results were APJ antag 23.5, CCR6 antag 4.7, m5-HT2A agonist 31.8*, CXCR6 inh 7.2, EBI2 block -5.2, APJ agonist -3.1, MOR ag counter -0.7 and m5-HT2A ag conf 41.2*.
CCCc1c(C(=O)N/N=C(\C)c2ccccn2)nnn1-c1nonc1N was read as m5-HT2A agonist -4.6, CXCR6 inh 34.7 and EBI2 block 36.9.
Screening Cc1ccc(S(=O)(=O)NCCC(=O)NCCOc2ccccc2)cc1 returned APJ antag 1.7, CCR6 antag -2.9, m5-HT2A agonist -1.5, CXCR6 inh -0.3, EBI2 block 13.9 and APJ agonist -0.8.
CCOC(=O)C1(C)CCCCCN1C(=O)c1ccc(OC)cc1 (stereo not drawn) was read as m5-HT2A agonist 15.7*, CXCR6 inh 4.0, EBI2 block 1.9, MOR ag counter -0.7 and m5-HT2A ag conf -3.9.

Screening results from PubChem.
